Assay results reported in ChEMBL document CHEMBL2434933, “Synthesis, physicochemical properties of allopurinol derivatives and their biological activity against Trypanosoma cruzi” (Eur J Med Chem, 2013).
Values after ≈ are worked out from the molar mass of the structure shown. Active and inactive are the calls of the source. No cut-off for these calls is given here.

How the values were obtained:
Trypanosoma cruzi [1] = experiment: Antimicrobial activity against blood stream form of Trypanosoma cruzi RA assessed as growth inhibition at 1 to 70 ug/ml after 24 hrs by Neubauer chamber counting analysis; assay type: functional, organism-based
Procedure, shortened: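 RA-strain bloodstream trypomastigotes were enriched from infected-mouse blood at peak parasitemia. They were used at 1.5 x 10^6/mL in RPMI 1640 with 10% FCS. Parasites were exposed for 24 h at 37 °C in 5% CO2 to 0–70 ug/mL compound from 40 mM DMSO stocks (final DMSO <0.5%). 0.5% DMSO served as negative control. Surviving parasites were counted by Neubauer chamber. Three independent experiments, each in triplicate.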

[2] = Drug degradation in 30% H2O2 assessed as allopurinol formation; assay type: physicochemical
Plasma = experiment: Metabolic stability of the compound in human plasma; assay type: ADME, cell-free
Procedure, shortened: (§1)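 Stability in human plasma was followed by micellar LC, with allopurinol tracked as product. Pseudo-first-order kinetics gave t1/2 or kobs.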

[3] = Stability of the compound in simulated gastric fluid at 37 degC after 1 hr; assay type: physicochemical; conditions: simulated gi fluid
Procedure, shortened: (§2)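 Compounds came from DMSO stocks of 1.0 x 10^-4 mol/mL. They were incubated at 37 °C in buffer pH 1.2 or SGF (pepsin) for 1 h, and in buffer pH 6.8 or SIF (pancreatin) for 3 h. Samples were analysed by micellar LC. Percent degradation was reported; kinetics were treated as pseudo-first-order.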

[4] = Stability of the compound in simulated intestinal fluid at 37 degC after 3 hrs; assay type: physicochemical; conditions: simulated gi fluid; procedure, shortened: as §2
[5] = Stability of the compound in 0.1 M SDS-0.01 M 7.5% (v/v) 1-propanol-NaH2PO4/H3PO4 assessed as compound recovery at 3.5 x 10^-7 mol/ml by micellar liquid chromatography; assay type: physicochemical
Procedure, shortened: (§3)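 Recovery: N1-acyl compounds were spiked at 7.5 x 10^-9, 6 x 10^-8 and 3.5 x 10^-7 mol/mL (ten replicates each) into pH 1.2 and 6.8 buffers, SGF and SIF. Analysis used MLC with 0.1 M SDS–7.5% 1-propanol–0.01 M NaH2PO4/H3PO4 pH 3.0, at 1 mL/min, 25 °C and 276 nm. Recovery was calculated against working standards.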

[6] = Stability of the compound in simulated intestinal fluid assessed as retention time by micellar liquid chromatography; assay type: physicochemical; conditions: simulated gi fluid
[7] = Intrinsic solubility of the compound in standard phosphate buffer at pH 6.8 at 37 degC after 24 hrs by shake-flask method; assay type: physicochemical; conditions: read-out: Intrinsic_solubility
Procedure, shortened: (§4)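 Shake-flask intrinsic solubility: solid compound was added to phosphate buffer until excess remained undissolved. The thermostated saturated solution was shaken for 24 h to reach equilibrium, at 25 °C and at 37 °C.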

[8] = Stability of the compound in buffer at 37 degC at pH 6.8 after 3 hrs in presence of pancreatin; assay type: ADME; conditions: pH 6.8, 3 h; procedure, shortened: as §2
[9] = Stability of the compound in buffer at 37 degC at pH 1.2 after 1 hr in presence of pepsin; assay type: ADME; conditions: isolated protein, pH 1.2, 1 h; procedure, shortened: as §2
[10] = Octanol-water partition coefficient, log P of the compound by RP-HPLC analysis; assay type: physicochemical
Procedure, shortened: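 RP-HPLC lipophilicity: isocratic buffer pH 5.5–MeOH, 30–75% MeOH in 5% steps. Three injections per compound and five per standard at each ratio. log k' = log(tR − t0)/t0 was computed from retention times.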

[11] = Stability of the compound in 0.1 M SDS-0.01 M 7.5% (v/v) 1-propanol-NaH2PO4/H3PO4 assessed as compound recovery at 6 x 10^-8 mol/ml by micellar liquid chromatography; assay type: physicochemical; procedure, shortened: as §3
Trypanosoma cruzi [12] = experiment: Antimicrobial activity against Trypanosoma cruzi RA amastigotes infected in African green monkey Vero cells assessed as growth inhibition at 1 ug/ml after 72 hrs by Giemsa staining-based light microscopy; assay type: functional, organism-based
Procedure, shortened: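 RA-strain bloodstream trypomastigotes infected irradiated Vero cells (2000 rads) on coverslips at a 5:1 parasite:cell ratio for 24 h. Cells were washed, then exposed to 1 ug/mL compound for 72 h at 37 °C in 5% CO2. Coverslips were fixed in methanol and Giemsa-stained. Infected cells were scored by light microscopy against untreated infected cultures.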

[13] = Stability of the compound in 0.1 M SDS-0.01 M 7.5% (v/v) 1-propanol-NaH2PO4/H3PO4 assessed as compound recovery at 7.5 x 10^-9 mol/ml by micellar liquid chromatography; assay type: physicochemical; procedure, shortened: as §3
[14] = Intrinsic solubility of the compound in standard phosphate buffer at pH 6.8 at 25 degC after 24 hrs by shake-flask method; assay type: physicochemical; conditions: read-out: Intrinsic_solubility; procedure, shortened: as §4
Trypanosoma cruzi [15] = experiment: Antimicrobial activity against Trypanosoma cruzi RA amastigotes infected in African green monkey Vero cells assessed as growth inhibition after 72 hrs by Giemsa staining-based light microscopy; assay type: functional, organism-based
Procedure, shortened: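 Vero cells irradiated at 2000 rads, seeded on coverslips and infected with bloodstream trypomastigotes of RA strain at 5:1 parasite:cell for 24 h. Free parasites were washed off and cultures incubated 72 h with compound, 0.5–50 range, triplicate, at 37 °C in 5% CO2. Vehicle 0.5% DMSO. Coverslips were methanol-fixed and Giemsa-stained. Infection rate and amastigotes per cell (100 infected cells) were read by light microscopy. IC50 estimated from percentage infection.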

[16] = Drug degradation in 3.5% H2O2 assessed as allopurinol formation; assay type: physicochemical
[17] = Drug degradation in simulated gastric fluid at 37 degC after 1 hr; assay type: physicochemical; conditions: read-out: Drug degradation; procedure, shortened: as §2
[18] = Stability of the compound in simulated gastric fluid assessed as retention time by micellar liquid chromatography; assay type: physicochemical; conditions: simulated gi fluid
[19] = Drug degradation in simulated intestinal fluid at 37 degC after 3 hrs; assay type: physicochemical; conditions: read-out: Drug degradation; procedure, shortened: as §2
[20] = Drug degradation in 0.1 M HCl assessed as allopurinol formation at 1 mg/ml at 90 degC; assay type: physicochemical; conditions: buffer
[21] = Half life in human plasma; assay type: ADME, cell-free; procedure, shortened: as §1
[22] = Drug degradation in 0.1 M NaOH assessed as allopurinol formation at 1 mg/ml at 90 degC; assay type: physicochemical
[23] = Drug degradation in buffer at 37 degC at pH 6.8 after 3 hrs in presence of pancreatin; assay type: physicochemical; conditions: buffer with pancreatin, read-out: Drug degradation; procedure, shortened: as §2
[24] = Drug degradation in buffer at 37 degC at pH 1.2 after 1 hr
[25] = Cytotoxicity against mouse splenocytes assessed as cell viability at 50 times IC50 after 32 hrs by Alamar Blue assay; assay type: cell-based; conditions: splenocyte
Procedure, shortened: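 Viability was read by Alamar Blue and expressed as percent of untreated control. Two experiments, each in duplicate.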

[26] = Dissociation constant, pKa of the compound at 25 degC; assay type: physicochemical
Procedure, shortened: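 pKa computed with ACDpKa software. Only for the parent drug was it checked against a pH-solubility profile at 25 °C.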

[27] = Stability of the compound in 0.05 M SDS-0.01 M NaH2PO4/H3PO4 assessed as compound recovery at 6 x 10^-8 mol/ml by micellar liquid chromatography; assay type: physicochemical
Procedure, shortened: (§5)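 Analytical recovery. Standards at 7.5 × 10⁻⁹, 6 × 10⁻⁸ and 3.5 × 10⁻⁷ mol/mL, ten replicates each, were spiked into pH 1.2 and pH 6.8 buffers and into SGF and SIF. They were analysed by MLC with mobile phase 0.05 M SDS–0.01 M NaH2PO4/H3PO4 pH 3.0 at 1.25 mL/min, 25 °C, detection at 250 nm. Recovery was found concentration relative to working standards.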

[28] = Stability of the compound in 0.05 M SDS-0.01 M NaH2PO4/H3PO4 assessed as compound recovery at 3.5 x 10^-7 mol/ml by micellar liquid chromatography; assay type: physicochemical; procedure, shortened: as §5
[29] = Stability of the compound in 0.05 M SDS-0.01 M NaH2PO4/H3PO4 assessed as compound recovery at 7.5 x 10^-9 mol/ml by micellar liquid chromatography; assay type: physicochemical; procedure, shortened: as §5
[30] = Drug degradation in 0.1 M NaOH at 1 mg/ml at 90 degC after 16 hrs; assay type: physicochemical
Procedure, shortened: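 Compound at 1 mg/mL was heated in 0.1 M NaOH at 90 °C for 16 h. Percent degradation was quantified by micellar liquid chromatography.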

Compound	Stability (Plasma)	Drug recovery [5] [%]	Retention_time [6] [min]	solubility thermodynamic at 24 h [7] [µg/mL]	logP [10]	Drug recovery [11] [%]	Drug recovery [13] [%]	solubility thermodynamic at 24 h [14] [µg/mL]	Retention_time [18] [min]	growth inhibition (GI) (Trypanosoma cruzi [1])	growth inhibition (GI) (Trypanosoma cruzi [12])	also measured
CCCc1nc(O)c2c[nH]nc2n1										inactive		
CCC(=O)n1ncc2c(=O)[nH]cnc21										inactive		
O=C(Cn1ccnc1[N+](=O)[O-])NCc1ccccc1											Active	
CCCC(=O)n1ncc2c(=O)[nH]cnc21										inactive	Active	IC50 (Trypanosoma cruzi [15]): 11.3 µM; inhibition (Trypanosoma cruzi [15]): Dose-dependent effect
CC(=O)n1ncc2c(=O)[nH]cnc21										inactive		
CCC(=O)n1ncc2c(O)ncnc21	Unstable	103.18		> 65	1.22	103.09	99.74	> 65	4			Stability [16]: Unstable; degraded at 1 h [17]: 32%; degraded at 3 h [19]: 100%; Stability [20]: Unstable; half-life [21]: 9.5 min; Stability [22]: Unstable; metabolised at 3 h [23]: 100%; metabolised at 1 h [24]: 30.3%
CCCc1nc2n[nH]cc2c(=O)[nH]1	100%	100.27	7.8	2560 (≈ 14.4 mM)	1.14	99.59	101.17	2070 (≈ 11.6 mM)				Stability [3]: Stable; Stability [4]: Stable; Stability [8]: Stable; Stability [9]: Stable
CCCC(=O)n1ncc2c(O)ncnc21	Unstable	100.3		> 65	1.99	101.42	103.11	> 65	7.7			Activity [25]: Non-toxic; Stability [16]: Unstable; degraded at 1 h [17]: 26.5%; degraded at 3 h [19]: 100%; Stability [20]: Unstable; half-life [21]: 6.1 min; Stability [22]: Unstable; metabolised at 3 h [23]: 100%; metabolised at 1 h [24]: 27%
Oc1ncnc2[nH]ncc12 [ALLOPURINOL]	100%	97.54	2.6	900 (≈ 6.61 mM)		98.55	102.4	490 (≈ 3.6 mM)	2.4		Active	Activity [25]: Non-toxic; IC50 (Trypanosoma cruzi [15]): 9.62 µM; inhibition (Trypanosoma cruzi [15]): Dose-dependent effect; pKa [26]: 9.7; Drug recovery [27]: 98.85%; Drug recovery [28]: 100.17%; Drug recovery [29]: 97.37%; Stability [30]: Stable

The next lines start with results.

Stability (Plasma)	Drug recovery [5] [%]	Retention_time [6] [min]	solubility thermodynamic at 24 h [7] [µg/mL]	logP [10]	Drug recovery [11] [%]	Drug recovery [13] [%]	solubility thermodynamic at 24 h [14] [µg/mL]	Retention_time [18] [min]	Compound	growth inhibition (GI) (Trypanosoma cruzi [1])	growth inhibition (GI) (Trypanosoma cruzi [12])	also measured
100%	102.77	3	2020 (≈ 13.5 mM)	-0.05	102.72	98.57	1480 (≈ 9.86 mM)		Cc1nc(O)c2c[nH]nc2n1	inactive	Active	Stability [2]: Stable; Stability [3]: Stable; Stability [4]: Stable; Stability [8]: Stable; Stability [9]: Stable
100%	97.78	4.7	940 (≈ 5.73 mM)	0.52	97.07	101.19	710 (≈ 4.32 mM)		CCc1nc(O)c2c[nH]nc2n1	inactive	Active	Stability [3]: Stable; Stability [4]: Stable; Stability [8]: Stable; Stability [9]: Stable
Unstable	99.04		> 65	0.4	102.42	98.03	> 65	3	CC(=O)n1ncc2c(O)ncnc21			Stability [16]: Unstable; degraded at 1 h [17]: 18.9%; degraded at 3 h [19]: 100%; Stability [20]: Unstable; half-life [21]: 8.4 min; Stability [22]: Unstable; metabolised at 3 h [23]: 100%; metabolised at 1 h [24]: 17.1%
